The source of these data is ChEMBL document CHEMBL4038265, “Antiprotozoal Activity-Based Profiling of a Dichloromethane Extract from Anthemis nobilis Flowers” (J Nat Prod, 2017).

For data set [1], the system named is Trypanosoma cruzi. As to the kind of experiment: Antiprotozoal activity against Trypanosoma cruzi Tulahuen C4 infected in rat L6 cells after 96 hrs by beta-galactosidase reporter gene assay. The settings on record: Tulahuen C4, L6, 96 h. The data set is classed as functional, cell-based. Background: Reporter assays use an easily measured gene product as a stand-in for the process of interest.

Data set [2] relates to Plasmodium falciparum. Put plainly: Antiprotozoal activity against erythrocytic stage of Plasmodium falciparum NF54 after 48 hrs by [3H]- hypoxanthine incorporation assay. The data set is classed as functional.
The nature of data set [3]: Selectivity index, ratio of IC50 for rat L6 cells to IC50 for bloodstream form of Trypanosoma brucei rhodesiense STIB900. It is filed as toxicity. The settings on record: read-out: Ratio IC50.
Data set [4] in a line: Selectivity index, ratio of IC50 for rat L6 cells to IC50 for amastigote form of Leishmania donovani MHOM/ET/67/L82. It is filed as toxicity. The settings on record: read-out: Ratio IC50.
Data set [5] deals with Leishmania donovani. Put plainly: Antiprotozoal activity against amastigote form of Leishmania donovani MHOM/ET/67/L82 after 72 hrs by Alamar Blue assay. Conditions: MHOM/ET/67/L82, 72 h. The data set is classed as functional. (In general: The colour change of resazurin is a common sign of viable cells or microbes.)
Data set [6] relates to L6. Put plainly: Cytotoxicity against rat L6 cells after 72 hrs by Alamar Blue assay. Conditions: L6, 72 h. The data set is classed as cell-based. In short, it runs like this: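 Rat L6 cytotoxicity IC50 values (μM) are averages of three independent assays.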
The nature of data set [7]: Selectivity index, ratio of IC50 for rat L6 cells to IC50 for erythrocytic stage of Plasmodium falciparum NF54. It is filed as toxicity. Conditions: read-out: Ratio IC50.
A short description of data set [8]: Selectivity index, ratio of IC50 for rat L6 cells to IC50 for Trypanosoma cruzi Tulahuen C4. The data set is classed as toxicity. The settings on record: read-out: Ratio IC50.
Data set [9] concerns Trypanosoma brucei rhodesiense. Put plainly: Antiprotozoal activity against bloodstream form of Trypanosoma brucei rhodesiense STIB900 after 72 hrs by Alamar Blue assay. The settings on record: STIB900, 72 h. The data set is classed as functional.

Molecules are shown by their SMILES.

As a reminder, the IC50 is the concentration that inhibits the measured activity by half. As to `C=C(C[C@H](OC(=O)/C(C)=C\C)[C@@H]1C(=C)C(=O)O[C@H]1/C=C(\C)C=O)C(C)=O`, the concentration for half-maximal inhibition (IC50) was determined as 5 µM in data set [1]; 2 µM in [2]; 380 nM in data set [5]; 1.8 µM in [6]; 420 nM in data set [9]. In addition, the selectivity ratio in data set [3] worked out at 4.3; in [4], 4.7; in data set [7] it was 0.9; in data set [8], 0.3.

In the case of `C=C1C(=O)O[C@H]2/C=C(/C)[C@@H](O)C[C@H](O)C(=C)C[C@H](OC(=O)/C(C)=C\C)[C@@H]12`, the IC50 in data set [1] is 29.3 µM; in [2], 7.8 µM; in data set [5], 13200 nM; in data set [6] it was 5.1 µM; in data set [9], 610 nM. Moreover, the selectivity ratio in data set [3] worked out at 8.3; in [4] it was 0.4; in [7] it was 0.6; in data set [8] it was 0.2.

In the case of `C=C1C[C@H](OC(=O)/C(C)=C\C)[C@H]2C(=C)C(=O)O[C@H]2/C=C(/C)[C@@H](O)CC1=O`, the IC50 in data set [1] was 2.8 µM; in [2] it was 1.9 µM; in data set [5], 500 nM; in data set [6], 1.5 µM; in [9], 400 nM. In addition, the selectivity ratio in data set [3] came to 3.9; in data set [4], 3.1; in data set [7], 0.8; in data set [8], 0.5.

As to `C=C1C(=O)O[C@H]2/C=C(/C)[C@@H](O)C[C@@H](O)/C(C)=C\[C@H](OC(=O)/C(C)=C\C)[C@@H]12`, the half-inhibitory concentration (IC50) in data set [1] is 26.1 µM; in [2], 9.6 µM; in [5], 8400 nM; in [6] it was 5.3 µM; in [9], 1400 nM. The selectivity ratio worked out at 3.9 in [3], 0.6 in data set [4], 0.5 in [7] and 0.2 in data set [8].

As to `C=C1C(=O)O[C@H]2/C=C(/C)[C@@H](O)C/C=C(\C=O)C[C@H](OC(=O)/C(C)=C\C)[C@@H]12`, the half-maximal inhibitory concentration (IC50) was determined as 9.8 µM in [1]; 1.9 µM in data set [2]; 1600 nM in data set [5]; 1.8 µM in [6]; 400 nM in data set [9]. The selectivity ratio in data set [3] came to 3.9; in data set [4], 1.1; in [7], 0.9; in data set [8], 0.2.

Take `C=C1C(=O)O[C@H]2/C=C(/C)[C@@H](O)C[C@H](O)C(=C)C[C@H](OC(=O)/C(C)=C/C)[C@@H]12`: the IC50 in [1] was found to be 26.7 µM; in data set [2], 6.2 µM; in data set [5] it was 5300 nM; in data set [6] it was 5.1 µM; in data set [9], 360 nM. Further, the selectivity ratio came out at 14.1 in data set [3], 1 in data set [4], 0.8 in data set [7] and 0.2 in data set [8].

As to `C=C1C(=O)O[C@@H]2/C=C(/C)[C@@H]3C[C@H](O)[C@@](CO)(C[C@H](OC(=O)/C(C)=C\C)[C@@H]12)O3`, the IC50 in data set [1] was determined as 37.3 µM; in data set [2], 4.7 µM; in data set [5], 9800 nM; in [6] it was 5.1 µM; in data set [9] it was 80 nM. Moreover, the selectivity ratio was 63.1 in data set [3], 0.5 in data set [4], 1.1 in data set [7] and 0.1 in data set [8].

On to `C=C(C)C(=O)O[C@H]1C/C(C)=C/C[C@H](O)/C(C)=C\[C@@H]2OC(=O)C(=C)[C@@H]21`, for which the IC50 was 4.2 µM in data set [1], 28.2 µM in data set [6] and 4600 nM in data set [9]. Besides, the selectivity ratio in data set [3] and in data set [8] was 6.1 throughout.

In the case of `C=C1C(=O)O[C@H]2/C=C(/C)[C@@H](O)C[C@@H]3O[C@]3(C)C[C@H](OC(=O)/C(C)=C/C)[C@@H]12`, the IC50 in data set [1] was found to be 7.3 µM; in data set [2], 3 µM; in data set [5] it was 2700 nM; in data set [6] it was 5.3 µM; in data set [9], 1200 nM. The selectivity ratio in data set [3] came out at 4.5; in [4], 1.9; in data set [7], 1.8; in data set [8], 0.7.

As for `C=C1C(=O)O[C@H]2/C=C(/C)[C@H](O)C[C@H](O)C(=C)C[C@H](OC(=O)/C(C)=C\C)[C@@H]12`, the IC50 is 31.1 µM in data set [1]; 7.9 µM in data set [2]; 23000 nM in data set [5]; 7.3 µM in data set [6]; 880 nM in data set [9]. In addition, the selectivity ratio in data set [3] came out at 8.3; in data set [4], 0.3; in [7], 0.9; in [8] it was 0.2.

Consider `C=C1C(=O)O[C@H]2[C@H]1[C@@H](OC(=O)/C(C)=C\C)CC(=C)[C@@H]1C=C[C@@](C)(O)[C@H]21`, for which the IC50 in [1] was determined as 10.9 µM; in [2] it was 8.5 µM; in [5] it was 800 nM; in [6] it was 5.8 µM; in [9] it was 1300 nM. For the same compound, the selectivity ratio was 4.4 in data set [3], 7.2 in [4], 0.68 in [7] and 0.6 in [8].

With `C=C1C(=O)O[C@@H](/C=C(\C)C=O)[C@@H]1[C@H](/C=C(/C)C(C)=O)OC(=O)/C(C)=C\C`, the IC50 in data set [1] came out at 11.3 µM; in [2], 2.2 µM; in data set [5], 500 nM; in data set [6] it was 5.2 µM; in data set [9], 1200 nM. Also, the selectivity ratio was found to be 4.3 in [3], 11.2 in data set [4], 2.3 in [7] and 0.5 in data set [8].

With `C=C1C(=O)O[C@H]2/C=C(/C)[C@@H](O)C/C=C(\C)C[C@H](OC(=O)/C(C)=C\C)[C@@H]12`, the IC50 in [1] came to 11.3 µM; in data set [2], 3.1 µM; in [5] it was 2700 nM; in data set [6] it was 4.9 µM; in [9] it was 2100 nM. For the same compound, the selectivity ratio came out at 2.4 in data set [3], 1.8 in data set [4], 1.6 in data set [7] and 0.4 in data set [8].

Regarding `O=C(Cn1ccnc1[N+](=O)[O-])NCc1ccccc1` [BENZNIDAZOLE], the IC50 in data set [1] is 2 µM.

In [5], `CCCCCCCCCCCCCCCCOP(=O)([O-])OCC[N+](C)(C)C` [MILTEFOSINE] gave an IC50 of 130 nM.

As to `COc1cc([C@@H]2c3cc4c(cc3[C@H](O)[C@H]3COC(=O)[C@H]23)OCO4)cc(OC)c1OC` [PODOFILOX], in [6], half-maximal inhibition (IC50) required 0.016 µM.
